Experimental data reported in ChEMBL document CHEMBL1938334, “Quinoline tricyclic derivatives. Design, synthesis and evaluation of the antiviral activity of three new classes of RNA-dependent RNA polymerase inhibitors” (Bioorg Med Chem, 2011).

Assays:
CCRF-CEM = assay: Cytotoxicity against human CCRF-CEM cells after 96 hrs by MTT assay; type: functional
Outline: (§1)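 Cells were seeded at 1×10^5 cells/mL: leukaemia/lymphoma lines in RPMI-1640, solid tumour and fibroblast lines in specific media, all with 10% FCS. Serial compound dilutions were applied for 96 h at 37 °C, 5% CO2, under conditions allowing controls at least three rounds of multiplication. Viability was read by MTT. CC50 by linear regression. Mean of three determinations.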

WIL2-NS = assay: Cytotoxicity against human WIL2-NS cells after 96 hrs by MTT assay; type: functional; outline: as §1
CCRF-SB = assay: Cytotoxicity against human CCRF-SB cells after 96 hrs by MTT assay; type: functional; outline: as §1
SK-MEL-28 = assay: Cytotoxicity against human SK-MEL-28 cells after 96 hrs by MTT assay; type: functional; details: SK-MEL-28, 96 h; outline: as §1
MCF7 = assay: Cytotoxicity against human MCF7 cells after 96 hrs by MTT assay; type: functional; details: MCF7, 96 h; outline: as §1
HepG2 = assay: Cytotoxicity against human HepG2 cells after 96 hrs by MTT assay; type: functional; details: HepG2, 96 h; outline: as §1
DU-145 = assay: Cytotoxicity against human DU145 cells after 96 hrs by MTT assay; type: functional; details: DU-145, 96 h; outline: as §1
[1] = Cytotoxicity against human CRL7065 cells after 96 hrs by MTT assay; type: cell-based, CRL-7065
Outline: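 Foreskin fibroblasts seeded at 1×10^5 cells/mL in specific medium with 10% FCS and antibiotics; serial compound dilutions, 37 °C, 5% CO2, 96 h, under conditions allowing untreated controls at least three rounds of multiplication. MTT read-out; concentration reducing proliferation by 50% by linear regression versus untreated controls; three independent determinations.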

[2] = Cytotoxicity against human MT4 cells after 96 hrs by MTT assay; type: cell-based
Outline: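 Exponentially growing MT-4 cells seeded at 1×10^5 cells/mL in RPMI-1640 with 10% FBS, penicillin and streptomycin. Incubated with serial compound dilutions at 37 °C, 5% CO2 for 96 h; viability by MTT. CC50 by linear regression relative to untreated controls; mean of three independent determinations.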

[3] = tested on: Human immunodeficiency virus 1; assay: Antiviral activity against HIV1 3B infected in human MT4 cells assessed as inhibition of virus-induced cytopathogenicity after 4 days by MTT assay; type: functional, organism-based; details: Human immunodeficiency virus 1, 3B, MT4, 96 h
Outline: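 MT-4 cells (1×10^4 per well) were infected with HIV-1 IIIB at 100 CCID50, m.o.i. 0.01, together with serial compound dilutions. Viability was read by MTT after 4 days at 37 °C. EC50 was taken by linear regression versus untreated controls. Mean of three determinations.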

[4] = Cytotoxicity against MDBK cells after 48 to 96 hrs by MTT assay; type: cell-based, Bos taurus; details: cattle
Outline: (§2)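 MDBK seeded at 6×10^5 and BHK at 1×10^6 cells/mL in MEM-Earle's with L-glutamine, 1 mM pyruvate, kanamycin, plus 10% horse serum (MDBK) or 10% FBS (BHK). Cells were grown at 37 °C, 5% CO2 with serial compound dilutions (DMSO stocks diluted in medium). Viability by MTT after 48–96 h. CC50 was taken by linear regression versus untreated controls; three independent determinations.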

[5] = Antiviral activity against Bovine viral diarrhea virus 1-NADL infected in MDBK cells assessed as inhibition of virus-induced cytopathogenicity after 3 to 4 days by MTT assay; type: functional, cell-based; details: Bovine viral diarrhea virus isolates and strains
Outline: (§3)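 Host cells were seeded in 96-well plates at 3×10^4 cells/well (MDBK) or 5×10^4 cells/well (BHK-21) and grown to confluent monolayers overnight. They were infected at m.o.i. 0.01 in maintenance MEM with 0.5% inactivated FBS. Serial compound dilutions were added after 1 h. Viability was read by MTT after 3–4 days at 37 °C. EC50 was taken by linear regression against untreated controls. Mean of three determinations.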

[6] = Cytotoxicity against BHK21 cells after 48 to 96 hrs by MTT assay; type: cell-based, Mesocricetus auratus, BHK-21; details: hamster; outline: as §2
Yellow fever virus = assay: Antiviral activity against Yellow fever virus 17D Stamaril Pasteur J07B01 infected in hamster BHK21 cells assessed as inhibition of virus-induced cytopathogenicity after 3 to 4 days by MTT assay; type: functional, cell-based; details: Stamaril Pasteur J07B01, BHK-21; outline: as §3
[7] = Cytotoxicity against african green monkey Vero 76 cells after 48 to 96 hrs by crystal violet staining; type: cell-based; details: chlorocebus sabaeus
Outline: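 Vero-76 cells were seeded at 4×10^5 cells/mL in D-MEM with L-glutamine, kanamycin and 10% FBS, then exposed to serial compound dilutions at 37 °C, 5% CO2 for 48–96 h. Viability was read by crystal violet staining. 50% cytotoxic concentration by linear regression relative to untreated controls; mean of three independent determinations.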

Coxsackievirus B5 = assay: Antiviral activity against Human coxsackievirus B5 Ohio-1 infected in african green monkey Vero 76 cells assessed as reduction of virus-induced plaque formation after 3 days using crystal violet staining; type: functional, organism-based; details: Enterovirus B, Ohio-1, Vero, 72 h
Poliovirus 1 = assay: Antiviral activity against Human poliovirus 1 strain Sabin Chat infected in african green monkey Vero 76 cells assessed as virus-induced reduction of plaque formation after 2 days using crystal violet staining; type: functional, cell-based; details: Enterovirus C, 48 h
Human orthopneumovirus = assay: Antiviral activity against Human respiratory syncytial virus A2 infected in african green monkey Vero 76 cells assessed as reduction of virus-induced plaque formation after 5 days using crystal violet staining; type: functional, organism-based; details: 120 h
[8] = Antiviral activity against Vaccinia virus Lister Elstree infected in african green monkey Vero 76 cells assessed as reduction of virus-induced plaque formation after 3 days using crystal violet staining; type: functional, cell-based; details: 72 h
[9] = Selectivity index, ratio of EC50 for Bovine viral diarrhea virus 1-NADL to CC50 for MDBK cells
Outline: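 CC50 was measured in mock-infected MDBK cells seeded at 6×10^5 cells/mL in MEM-E with 10% horse serum and treated with serial compound dilutions for 48–96 h; viability by MTT. EC50 came from BVDV NADL CPE protection in MDBK cells at m.o.i. 0.01, 3–4 days, MTT. Both were obtained by linear regression.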

Hepatitis C virus = assay: Antiviral activity against HCV1b infected in human GS4.1 cells assessed as inhibition of virus-induced cytopathogenicity by measuring viral NS4A protein level after 72 hrs by ELISA; type: functional, organism-based, Hepacivirus hominis; details: genotype 1b
Outline: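 GS4.1 cells are Huh-7 cells carrying a genotype 1b subgenomic replicon, kept in 0.5 mg/mL G418. They were seeded at 7.5×10^3 cells/well with two-fold serial dilutions of compound (top 75 μM) and incubated 72 h at 37 °C. Huh-7 cells without the replicon served as negative control. NS4A was measured by cell ELISA with anti-NS4A mAb A-236, peroxidase and o-phenylenediamine, A492. EC50 came from four-parameter sigmoidal fit.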

[10] = Selectivity index, […] for human GS4.1 cells
Outline: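 Both values come from GS4.1 replicon cells treated 72 h with two-fold serial dilutions (top 75 μM). EC50 was from NS4A ELISA with a four-parameter sigmoidal fit. CC50 was from a tetrazolium-based Aqueous One cell proliferation readout.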

[11] = Inhibition of Bovine viral diarrhea virus 1-NADL recombinant NS5B Cdelta 21 RNA dependent RNA polymerase expressed in Escherichia coli (DE3) using GTP as substrate preincubated for 30 mins before substrate addition measured after 120 mins by fluorescence assay

SMILES: O=[N+]([O-])c1ccc(-c2nc3cc4cccnc4c(Cl)c3[nH]2)cc1
- CC50 (CCRF-CEM): 49 µM
- CC50 (WIL2-NS): > 100 µM
- CC50 (CCRF-SB): > 100 µM
- CC50 (SK-MEL-28): > 100 µM
- CC50 (MCF7): > 100 µM
- CC50 (HepG2): 10.3 µM
- CC50 (DU-145): > 100 µM
- CC50 at 96 h [1]: > 100 µM
- CC50 at 96 h [2]: > 100 µM
- EC50 [3]: > 100 µM
- CC50 [4]: > 100 µM
- EC50 [5]: 1.2 µM
- CC50 [6]: > 100 µM
- EC50 (Yellow fever virus): > 100 µM
- CC50 [7]: > 100 µM
- EC50 (Coxsackievirus B5): > 100 µM
- EC50 (Poliovirus 1): > 100 µM
- EC50 (Human orthopneumovirus): > 100 µM
- EC50 [8]: > 100 µM
- Selectivity Index [9]: >100
- EC50 (Hepatitis C virus): 3.1 µM
- Selectivity Index [10]: 4
- IC50 [11]: 0.06 µM
